High-throughput results (PubChem BioAssay)
This excerpt belongs to a sample that is enriched for hits.
Dynein transport = blocks dynein driven cargo transport along microtubules | actives 0.47% (n = 220,000) | z-score, hits read low | 3617.4 mouse cells, GR-EGFP nuclear translocation imaging; test concentration mostly 20 µM; stimulated with dexamethasone, 1 µM; hits give low values;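 active = plate z-score of nuclear minus cytoplasmic receptor signal below a set negative limit, without overly bright fluorescence or cell loss, cut at about -3.5 in these data, passing the limit was not always enough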;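 note: z-score of nuclear minus cytoplasmic ring GR-EGFP intensity difference per well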
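Buffer or medium: tet-free medium with charcoal-stripped serum / Also added: dexamethasone agonist, 1.0 µM final, for 30 min / Timing: induction 48 h, compound 1 h, agonist 30 min / Measured by: high-content fluorescence imaging after fixation / Read-out: nuclear-to-cytoplasmic GR-EGFP distribution per well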
L major viab = inhibitors of Leishmania major promastigote growth; Leishmania major promastigotes, resazurin fluorescence viability; inhibition, % at 10 µM; actives 9% (n = 200,000); AID 1063; in the data active = inhibition above about 50%;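 note: promastigotes grown with compound for 44 hours at 28 °C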
CHOP inh = CHOP inhibition in unfolded protein response; inhibition, % at 10 µM; AID 2732; CHO-K1 CHOP-promoter luciferase, tunicamycin-induced, 15-18 h; actives 3.8% (n = 220,000);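 active = compounds that reduced the stress-induced luciferase reporter signal by more than about 70% of percent inhibition, limit read from the data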;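 note: 0% = tunicamycin plus vehicle and 100% = wells without tunicamycin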
XBP1 UPR activ = activators of adaptive arm of unfolded protein response (XBP1). CHO-XBP1 luciferase reporter, IRE1-XBP1 UPR activation, luminescence; percent of tunicamycin response, DMSO as zero. activation, % at 20 µM. actives 0.33% (n = 330,000);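 active = versus positive control, 20 µM dose yields 30% or more activation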;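 note: 100% = tunicamycin at 10 µg/mL and 0% = DMSO only wells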
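Material: CHO cell line with stable XBP1 luciferase reporter; buffer or medium: F12 medium containing 10% fetal bovine serum; compound: single point, 20 µM final compound, 1% DMSO; incubation: 6 h treatment, 37 °C; measured by: glow luminescence from Steady-Glo reagent; evaluation: activation, % of tunicamycin; control set: tunicamycin high, DMSO low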
UPR CHOP act = activators of apoptotic arm of unfolded protein response (CHOP); CHO-CHOP luciferase reporter, UPR activation, luminescence; percent of tunicamycin response over DMSO baseline; activation, % at 10 µM; actives 0.34% (n = 330,000); AID 449763;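 active = at 10 µM dose, activation of 40% or more, normalized to positive control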;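 note: 100% = tunicamycin at 10 µg/mL and 0% = DMSO alone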
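measured by = luciferase luminescence | assay system = CHO-CHOP cells, stable luciferase reporter of PERK-eIF2a-CHOP signalling | amount = 500 reporter cells seeded per well | timing = 6 h compound exposure at 37 °C after overnight seeding | controls = positive tunicamycin 10 µg/mL, negative DMSO alone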
T cruzi repl = blocks replication of Trypanosoma cruzi; T. cruzi beta-gal in NIH3T3, luminescence, 90 h; inhibition, % (test concentration not listed); actives 1.4% (n = 300,000);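 active = mean inhibition across valid replicates above about 55%, limit read from the data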;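 note: signal also drops with host cell toxicity which is not excluded here; 0% = plate median of DMSO wells and 100% = zero luminescence signal; higher percent means less beta-gal luminescence so fewer parasites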
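Read-out: Parasite load inhibition, % | Test system: Mouse NIH/3T3 fibroblasts infected with β-gal-expressing T. cruzi Tulahuen C4 | Amount: 5,000 cells/well | Medium: DMEM, 2% fetal bovine serum | Signal: GalScreen β-gal luminescence, detergent lysis, 60 min | Timing: 3 h attach, ≥90 h co-culture | Also added: Tulahuen C4 trypomastigotes, 5000/well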
Active calls of the source: *; . = no result shown.

SMILES	Dynein transport	L major viab	CHOP inh	XBP1 UPR activ	UPR CHOP act	T cruzi repl
Cc1cccc(CCNC(=O)C2CCN(S(=O)(=O)c3c(C)noc3C)CC2)c1	-0.43	100*	7	1	-1	-13
Cc1ccc(S(=O)(=O)Nc2cc(C(C(=O)OC(C)C)C(=O)C(F)(F)F)c(O)c3ccccc23)c(C)c1 (stereo not drawn)	-0.52	92*	64	-2	2	-9
Cc1ccc(C(=O)N/C(=C\c2cn(C)c3ccccc23)C(=O)NCCN2CCOCC2)cc1	.	.	.	-3	0	-7
O=C(C[n+]1cc(-c2ccc(Cl)cc2)n2c1CCC2)N1c2ccccc2Sc2ccccc21	-0.00057	81*	11	-2	1	46
OC(CNC1CCCCC1)COCCOc1ccc(Br)cc1 (stereo not drawn)	0.08	95*	22	-5	1	36
O=C(COC(=O)c1c2c(nc3ccccc13)CCCC2)c1cccs1	0.38	25	4	1	1	2
CC(OC(=O)C1=COCCO1)C(=O)NC(C)c1ccc(Cl)cc1Cl (stereo not drawn)	.	.	.	-2	1	-4
Fc1ccc(Nc2nc(N3CCOCC3)nc(N3CCOCC3)n2)cc1	.	.	.	-2	2	10
CCCCN(C(=O)CSCc1ccc(C)cc1)c1c(N)n(CCC)c(=O)[nH]c1=O	.	.	.	-3	1	-13
COc1ccc(OC)c(/C=C/C(=O)OCC(=O)N2CCN(S(=O)(=O)c3ccc(C)cc3C)CC2)c1	.	.	.	-3	-2	.
CCCN(CCC)Cc1c(C(=O)OCC)nnn1-c1nonc1N	-0.41	3	86*	1	-2	-3
CCC(C)(C)C1CCc2c(sc(NC(=O)c3ccoc3C)c2C(N)=O)C1 (stereo not drawn)	-0.5	-2	72*	0	-2	14
CC(=O)Nc1ccc(S(=O)(=O)N(C)c2ccc(OCCOc3ccccc3F)cc2)cc1	.	.	.	-3	1	.
Oc1c(CN2CCOCC2)cc(-c2ccccc2)cc1CN1CCOCC1	-0.13	4	-4	-2	0	-2
COc1cc([N+](=O)[O-])ccc1NC(=O)CCN1C(=O)C2C3CCC(C3)C2C1=O (stereo not drawn)	0.092	56*	48	-2	0	5
Cc1c(C(=O)N2CCN(S(=O)(=O)c3ccccc3)CC2)oc2ccc(Br)cc12	.	.	.	-2	0	.
Nc1ccc(C(=O)OCCc2ccccc2)cc1	.	.	.	-2	-1	-3
Cc1ccc(-c2cnc(SCC(=O)N3CCCc4ccccc43)n2C)cc1	-0.56	-2	43	6	-2	.
Cc1ccc(N2C(=O)/C(=C/c3cccnc3)SC2=S)cc1	0.55	26	76*	0	1	-18
CCOc1ccc(NC(=S)Nc2ccc(OCc3ccccc3)cc2)cc1	-0.15	52*	4	1	3	6
CCOC(=O)c1cnc2ccc(OCC)cc2c1N1CCN(c2ccccc2OC)CC1	-1.3	32	88*	0	1	57*
Cc1nc(/N=C(\N)NC(=O)c2ccccc2)nc2ccccc12	0.62	6	3	4	1	5
CC(=O)N1CCN(c2cc(N3CCCC3)c(F)cc2[N+](=O)[O-])CC1	0.92	2	1	0	1	7
CCCc1cc(=O)n2nc(N3CCC(C(=O)NCc4ccc(C)o4)CC3)sc2n1	.	.	.	-5	-1	12
Cc1ccc(S(=O)(=O)Nc2cc(C(=O)NCCN(C)C)ccc2N2CCCCC2)cc1	-0.76	87*	42	5	0	.
SMILES	Dynein transport	L major viab	CHOP inh	XBP1 UPR activ	UPR CHOP act	T cruzi repl
Cc1cc(Cl)ccc1OC(C)C(=O)Nc1cnn(CCCC(=O)O)c1 (stereo not drawn)	.	.	.	-3	4	4
CC(C)NC[C@H](O)COc1cccc2ccccc12	.	.	6	-3	3	18
Cc1ccc(-c2cc(C(F)F)n3ncc(C(=O)N4CCN(c5cccc(C)c5C)CC4)c3n2)cc1	-0.43	58*	45	22	14	48
CC1CCCN(CCCNC(=O)c2ccc3c(c2)N(Cc2ccccc2F)C(=O)c2ccccc2S3(=O)=O)C1 (stereo not drawn)	.	.	.	-1	0	35
Oc1ccc(/C=N/Nc2nccnc2Cl)c(O)c1	-0.029	100*	65	11	2	59*
Cc1ccc(SCC(=O)O/N=C(\N)c2ccc([N+](=O)[O-])cc2)cc1	-0.17	-3	60	2	-1	9
Cc1ccc(-n2nc(C)c3c2OC(N)=C(C#N)C3c2ccoc2)cc1 (stereo not drawn)	2.2	1	55	0	1	-9
COCCOCC(O)CN1CCN(c2ccccc2)CC1 (stereo not drawn)	-0.087	0	3	-2	-1	-8
C/C(=C\C(=O)c1ccncc1)Nc1ccccc1O	-0.73	57*	35	1	2	2
Cc1ccc(N(CCC#N)C(=O)COC(=O)C2CCN(S(=O)(=O)c3ccc4c(c3)OCCO4)CC2)cc1	.	.	.	-2	0	-3
Clc1cccc(Oc2ncc(CN3CCOCC3)s2)c1	0.55	62*	-9	3	3	-1
O=c1[nH]c(=O)n(Cc2ccccc2)c2c1CCC2	-0.8	3	-16	-3	-1	12
COc1ccc(S(=O)(=O)N2CCCCC2)cc1NS(=O)(=O)c1ccccc1	.	.	.	0	0	.
CC1CC(C)CN(CCCNC(=O)Cn2cccc2C(=O)c2ccccc2)C1 (stereo not drawn)	.	.	.	-2	0	33
CCC(=O)NC(c1ccco1)c1cc(Cl)c2ccccc2c1O (stereo not drawn)	.	.	.	-1	0	.
COC(=O)c1ccc[n+](CC(=O)c2ccc(Br)cc2)c1	0.27	56*	-8	2	-2	-9
C/C(=N\Nc1cc(N2CCOCC2)nc(C)n1)c1cccc([N+](=O)[O-])c1	-0.41	11	-4	17	0	28
CCCOc1ccc(C(=O)NNC(=S)NC(=O)c2cc(-c3ccc(Cl)cc3)nc3ccccc23)cc1	-0.3	2	72*	14	16	32
CC(=O)c1cccc(NC(=O)CSc2nc3ccccc3c(=O)n2CCCN2CCOCC2)c1	.	.	.	-2	0	.
